# Assay outcomes as filed in PubChem.
# Shown are actives, neighbours in structure and some others; about 2.4% of the full set was active somewhere.
# NPY-Y1 antag – antagonists of human neuropeptide Y receptor Y1 | AID 1040 | inhibition, % at 3.6 µM | P25929 | 200,000 tested, 1% active | HEK293-CNG Y1 cells, membrane potential fluorescence; NPY at EC95, then isoproterenol;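 active means inhibition above the campaign mean inhibition of all tested compounds plus 3 SD, cut at about 20% in these data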;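 further: 0% = DMSO wells given NPY plus isoproterenol and 100% = isoproterenol alone without NPY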
# Target sequence (P25929 whole entry, looked up): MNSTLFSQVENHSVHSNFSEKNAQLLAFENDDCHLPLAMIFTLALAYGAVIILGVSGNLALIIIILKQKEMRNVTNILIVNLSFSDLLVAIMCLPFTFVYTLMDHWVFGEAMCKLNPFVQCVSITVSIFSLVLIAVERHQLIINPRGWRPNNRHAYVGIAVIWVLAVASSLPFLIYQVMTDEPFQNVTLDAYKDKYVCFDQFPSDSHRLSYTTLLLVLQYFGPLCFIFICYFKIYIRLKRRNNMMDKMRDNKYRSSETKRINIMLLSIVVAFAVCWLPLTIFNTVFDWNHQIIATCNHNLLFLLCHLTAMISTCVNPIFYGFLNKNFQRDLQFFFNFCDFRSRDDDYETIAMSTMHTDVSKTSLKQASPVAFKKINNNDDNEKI
#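 material = HEK293 cells with Y1 receptor plus CNG channel | also added = NPY 25 nM then isoproterenol 1 µM plus Ro 20-1724 25 µM | schedule = dye 3 h, compound 60 min room temperature, stimulation 45 min | measured by = membrane potential fluorescence | benchmarks = high control isoproterenol alone, low control NPY with isoproterenol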
# S1P4 agonist – agonists of human S1P4 receptor. S1P4-expressing cell line, agonist reporter assay. activation, % at 4.98 µM. 220,000 tested, 0.35% active; in the data active means activation above about 11%;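 further: 0% = DMSO vehicle and 100% = reference agonist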
# NPY2 pot ag – human NPY-Y2 potentiation or agonism, primary screen; cells expressing NPY-Y2, potentiator/agonist read-out; activation, % at 3.6 µM; 220,000 tested, 0.45% active; AID 1359; P49146; in the data active means activation above about 27%;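 further: cells stimulated with NPY near EC25 plus isoproterenol at EC100; 0% = vehicle plus submaximal agonist and 100% = vehicle plus saturating agonist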
# NPY Y2 blocker – NPY-Y2 (human) receptor antagonism; P49146; NPY-Y2 expressing cells, antagonist mode; inhibition, % at 2.7 µM; 140,000 tested, 0.99% active; AID 793; in the data active means inhibition above about 17%;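 further: 0% = vehicle with agonist challenge and 100% = reference antagonist with challenge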
# NPY1 pot ag – potentiators or agonists of human neuropeptide Y receptor Y1. P25929. NPY-Y1 expressing cells, potentiator/agonist activation. activation, % at 3.6 µM. 220,000 tested, 0.37% active. AID 1304; in the data active means activation above about 33%, passing the limit was not always enough;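 further: cells stimulated with NPY at EC10 then isoproterenol at EC100; 0% = low agonist plus stimulus and 100% = saturating agonist plus stimulus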
# S1P4 antagonist – human S1P4 receptor antagonism. inhibition, % at 4.98 µM. S1P4-expressing cells, antagonist mode, reporter read-out. 220,000 tested, 0.26% active. O95977; in the data active means inhibition above about 29%;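 further: 0% = wells stimulated with agonist and 100% = vehicle wells without agonist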
# S1P4 agonist cf – confirmation of human S1P4 receptor agonists | shares compounds with S1P4 agonist | S1P4 agonist cell-based reporter assay | activation, % at 4.98 µM | 740 tested, 7% active; in the data active means activation above about 12%;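 further: 0% = vehicle and 100% = full reference agonist response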
# S1P1 agonist – human S1P1 agonism as S1P4 agonist counter-screen; shares compounds with S1P4 agonist; S1P1 agonist cell-based assay, activation; activation, % at 4.98 µM; 740 tested, 4% active; AID 1563; in the data active means activation above about 21%;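 further: 0% = vehicle wells and 100% = reference agonist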
# Active calls of the source: *; . = no result shown.
SMILES,NPY-Y1 antag,S1P4 agonist,NPY2 pot ag,NPY Y2 blocker,NPY1 pot ag,S1P4 antagonist,S1P4 agonist cf,S1P1 agonist
Cc1ccc(NC(=O)Cn2cc3c(n2)CCC(C)C3)cc1 (configuration not stated),2,27*,-13,6,-23,3,-2,-7
CN1CCN(/C=N/c2c(C#N)cnn2C)CC1,-6,3,1,4,-7,-25,.,.
O=C(NCc1ccco1)C(c1ccncc1)N(C(=O)Cc1cccs1)c1ccccc1 (configuration not stated),5,-1,-14,.,1,-26,.,.
CN(C)c1ccc(C(c2ccc(N(C)C)cc2)c2ccc([N+](=O)[O-])cc2)cc1,.,0,9,.,9,9,.,.
Cc1nc2cc(NC(=O)NCc3ccco3)ccc2o1,-6,20*,6,4,-17,-20,-2,3
COc1ccc(Cl)cc1N(CC(=O)NCC(C)C)S(=O)(=O)c1ccc(C)c([N+](=O)[O-])c1,1,25*,-2,8,-15,-11,-2,-5
CCN(CC(=O)NC(C)C)C(=O)c1ccc(Cl)cc1,-1,18*,-1,3,3,0,-3,-4
N#CCC(CNc1ncc(C(F)(F)F)cc1Cl)OC(=O)c1cccc(C(F)(F)F)c1 (configuration not stated),4,16*,-22,1,-53,1,-2,5
CCOC1CCc2c(C)nc(N)nc2S1 (configuration not stated),.,24*,-14,.,1,2,-2,0
COc1ccc(-c2cc(C#N)nc(Oc3ccc(Cl)cc3)n2)cc1,2,-1,-6,5,-21,4,.,.
Cc1cc(C)nc(N(C#N)C(C)C(=O)N(C)C)n1 (configuration not stated),0,-3,0,1,-2,9,.,.
Cn1c(SCC(=O)O)nnc1-c1ccc2ncccc2c1,.,117*,5,.,21,-7,0,-6
CC1CN(CC(O)COC(c2ccccc2)c2ccccc2)CC(C)O1 (configuration not stated),5,57*,5,3,-12,-9,-1,5
Cc1ccc(C(=O)NCCc2nnc3ccc(SCC(=O)Nc4c(C)cc(C)cc4C)nn23)cc1,0,13*,-12,1,-2,-13,-1,-3
CC(C)(C)c1ccc(C(=O)N2CCC(C(=O)NCc3ccncc3)CC2)cc1,-2,16*,-11,2,-15,-8,0,-1
N#Cc1ccc(CSc2nnc(-c3cccnc3)o2)cc1,4,65*,-8,.,5,-15,-3,-5
COc1ccc(N(C)C(=O)c2cc3c(s2)-c2c(C)cccc2OC3)c(OC)c1,.,-1,-46,.,-16,7,.,.
CCC(=O)c1ccc(OCC(O)CN(CCc2ccccc2)Cc2ccccc2)cc1 (configuration not stated),8,1,-28,5,-21,-13,.,.
CCCCn1c(SCC(=O)Nc2cccc(OC)c2)nc2ccc(N3CCOCC3)cc2c1=O,5,14*,2,1,-10,-13,-2,-1
Cc1ccc(C(=O)c2coc3cc([N+](=O)[O-])c(O)c([N+](=O)[O-])c23)cc1,6,-1,7,0,7,-9,.,.
COc1ccc(NC(=S)N2CCN(c3ccccn3)CC2)cc1OC,8,28*,-2,0,-2,-23,-2,-7
O=S(=O)(c1ccc(Cl)cc1)N1CCN(c2nc(-c3cccs3)nc3ccccc23)CC1,1,15*,-4,1,16,-5,-2,6
COc1ccc(CC(=O)Nc2ccc(N3CCOCC3)cc2)cc1S(=O)(=O)N1CCOCC1,.,0,-4,.,24,8,.,.
CC(C)CN1CCN(Cc2cccc3cccnc23)CC1CCO (configuration not stated),4,-2,4,.,-11,-4,.,.
Cc1ccc2nc(-c3ccncc3)c(NC3CCCCC3)n2c1,-3,2,10,.,14,-2,.,.
CCOC(=O)C1CCN(c2cc(C)nc3cc(-c4cccc(F)c4)nn23)CC1,4,13*,7,0,-11,4,-1,3
O=C(Nc1ccccc1)C1Cc2ccccc2CN1C(=O)c1ccco1 (configuration not stated),-5,3,-11,3,-1,-13,.,.
CC(C)c1ccc(C2CC(=O)c3cnc(N4CCc5ccccc5C4)nc3C2)cc1 (configuration not stated),-3,-1,7,2,11,-11,.,.
